Compound activity deposited in PubChem BioAssay by SRMLSC.
PostGolgi ctrl: inhibits growth of the yeast control strain; efflux-deficient yeast background strain, growth absorbance A615, 16 h; inhibition, % at 10 µM; 98,000 compounds, 5% hits
Yeast lifespan up: yeast lifespan extension; S. cerevisiae growth with nicotinamide, OD615; deaD strain in restrictive glucose medium; inhibition of the nicotinamide effect, % at 10 µM; 130,000 compounds, 0.68% hits; AID 775;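 active = inhibition above a set limit, placed 3 SD over the median of all compounds, cut at about 26% in these data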;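 also: 0% = nicotinamide-treated wells and 100% = cells grown without nicotinamide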
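assay system = DeaD-strain S. cerevisiae | measured by = absorbance at 615 nm | probe or stimulus = nicotinamide 1.5 mM | buffer or medium = CSMM-D glucose medium, restrictive | times = 48 h at 30 °C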
PostGolgi yeast: growth inhibition of a yeast mutant, post-Golgi transport screen | AID 739 | post-Golgi transport phenotypic cell assay | inhibition, % at 10 µM | 98,000 compounds, 0.9% hits;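 also: yeast cells grown in 1536-well plates; yeast grown about 18 h at 30C before absorbance read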
Yeast growth inh: chemicals that inhibit yeast BB579 growth in restrictive medium (lifespan-shortening candidates) | S. cerevisiae BB579 growth, OD615, 48 h | inhibition, % at 10 µM | 140,000 compounds, 0.51% hits;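 active = inhibition above a set limit, 3 SD over the mean compound inhibition, cut at about 44% in these data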
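System: Saccharomyces cerevisiae DeaD strain BB579, replicative lifespan model yeast. Buffer or medium: restrictive glucose-based CSMM-D medium. Doses: one dose, 10 µM compound with 0.25% DMSO. Timing: 4 h preincubation and 48 h exposure at 30 °C. Detection: turbidity as optical density at 615 nm. Benchmarks: amphotericin B 10 µg/mL, positive.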
* marks the source's active call; other numbers are inactive results. The sample as a whole holds a higher share of hits than the screen did. Rule as the data show it, unless noted: active = inhibition above about 30%; inactive = the rest.

CC1=CN2C(=N)/C(=C/c3ccc([N+](=O)[O-])o3)C(=O)N=C2S1 was read as Yeast lifespan up 33* and Yeast growth inh 20.
`Fc1ccccc1N1CCN(C(c2ccccn2)c2nnnn2C2CCCCC2)CC1` (configuration not stated) gave PostGolgi ctrl 40*, Yeast lifespan up -8, PostGolgi yeast 5 and Yeast growth inh -24.
For COc1ccccc1NC(=O)N1CCC(C(=O)c2ccc(F)cc2)CC1 the results were PostGolgi ctrl 5, Yeast lifespan up -5, PostGolgi yeast 0 and Yeast growth inh -9.
For CC(C)C1Cc2c(sc3c2c(=O)n(Cc2ccccc2)c2nncn32)CO1 (configuration not stated) the results were PostGolgi ctrl 43*, Yeast lifespan up -14, PostGolgi yeast 2 and Yeast growth inh -33.
For O=C(c1cc2ccccc2oc1=O)N(Cc1ccc2c(c1)OCO2)Cc1ccco1 the results were PostGolgi ctrl 42*, Yeast lifespan up -14, PostGolgi yeast -8 and Yeast growth inh -39.
Screening Cc1cc2c(cc1C)CSC(c1ccc3ccccc3c1O)SC2 returned PostGolgi ctrl 7, Yeast lifespan up -10, PostGolgi yeast -13 and Yeast growth inh -4.
`CCCCCCCCc1nnc(NC(=O)c2ccco2)s1` gave PostGolgi ctrl -2, Yeast lifespan up -9, PostGolgi yeast -4 and Yeast growth inh -41.
O=C(CCSc1nc(-c2ccco2)cc(C(F)(F)F)n1)N1CCN(c2ccccn2)CC1 was read as PostGolgi ctrl 30*, Yeast lifespan up -9, PostGolgi yeast 5 and Yeast growth inh -22.
CC(C)(C)C1CCc2c(sc(NC(=O)C3CCCO3)c2C(N)=O)C1 (configuration not stated) was read as PostGolgi ctrl 60*, Yeast lifespan up -14, PostGolgi yeast 4 and Yeast growth inh 14.
Screening CC(=O)Nc1ccc(S(=O)(=O)N2CCCCC2c2cccnc2)cc1 (configuration not stated) returned PostGolgi ctrl 35*, Yeast lifespan up -9, PostGolgi yeast 1 and Yeast growth inh -54.
For Cc1noc(C)c1CSCC(=O)N1CCN(c2ccc([N+](=O)[O-])cc2)CC1 the results were PostGolgi ctrl 14, Yeast lifespan up -2, PostGolgi yeast 0 and Yeast growth inh -29.
For CCOC(=O)c1cnc(-n2nc(C)cc2C)nc1NC the results were PostGolgi ctrl -3, Yeast lifespan up -23, PostGolgi yeast 4 and Yeast growth inh -10.
For O=S(=O)(Nc1ccc2c(c1)oc1ccccc12)N1CCCC1 the results were PostGolgi ctrl 47*, Yeast lifespan up -15, PostGolgi yeast -13 and Yeast growth inh -21.
Screening C/C(=N/NC(=O)CN1CCN(S(=O)(=O)c2ccc(Br)cc2)CC1)c1ccco1 returned Yeast lifespan up -3 and Yeast growth inh -3.
Screening O=c1c2ccccc2c(-c2ccc(Cl)cc2)nn1-c1ccccc1 returned PostGolgi ctrl 40*, Yeast lifespan up -17, PostGolgi yeast 6 and Yeast growth inh -34.
Cc1cccc2sc(NC(=O)CN(C)S(=O)(=O)c3ccc(Br)s3)nc12 was read as PostGolgi ctrl 70*, Yeast lifespan up -15, PostGolgi yeast 4 and Yeast growth inh -26.
For CC(C)c1ccc(OCC(O)CN2CCN(c3ccccc3)CC2)cc1 (configuration not stated) the results were PostGolgi ctrl 63*, Yeast lifespan up -15, PostGolgi yeast 51* and Yeast growth inh -48.
`CCN(CC)c1ccc2cc(S(=O)(=O)c3ccc(C)cc3)c(=O)oc2c1` gave Yeast lifespan up -1 and Yeast growth inh -32.
Cc1cc(C)nc(SCC(=O)Nc2ccc(N3CCOCC3)c(Cl)c2)n1 was read as PostGolgi ctrl -1, Yeast lifespan up -7, PostGolgi yeast -3 and Yeast growth inh -58.
C=CCn1c(C)cc(C(=O)CSc2nnc(Cc3ccccc3)o2)c1C was read as PostGolgi ctrl 96*, Yeast lifespan up 0, PostGolgi yeast 82* and Yeast growth inh 34.
For COc1ccc(N2CCN(c3oc(-c4ccco4)nc3C#N)CC2)cc1 the results were PostGolgi ctrl -3, Yeast lifespan up -17, PostGolgi yeast 32* and Yeast growth inh -8.
Screening Cc1ccc2[nH]c(=O)c(CN(Cc3cccnc3)C(=O)c3ccncc3)cc2c1 returned PostGolgi ctrl -3, Yeast lifespan up -8, PostGolgi yeast -4 and Yeast growth inh -1.
`COc1ccc(/C=C/C(=O)C2C(=O)C=C(C)OC2=O)cc1O` (configuration not stated) gave Yeast lifespan up 44* and Yeast growth inh -3.
